21 molecules from ChEMBL document CHEMBL1152327, “Cucurbitane-type triterpenoids from the stems of Cucumis melo” (J Nat Prod, 2009) can be followed below.

Experiment [1] has as its target Signal transducer and activator of transcription 3 (Homo sapiens) (UniProt P40763). Description: Inhibition of STAT3 upto 10 uM by Western blotting. The essentials:
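Phosphotyrosine Stat3 levels in treated cells, tested up to 10 µM. Cells washed in ice-cold PBS, lysed in SDS sample buffer, equal protein run on SDS-PAGE and transferred to PVDF. Blots blocked in 5% nonfat milk/TBST, then phospho-Stat3 and β-tubulin antibodies at 4 °C overnight, secondary 2 h room temperature, ECL detection. IC50 derived.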

The test system of experiment [2] is Bel-7402. Kind of experiment: Cytotoxicity against human Bel7402 cells upto 10 uM after 72 hrs by SRB assay. Type of experiment: functional, cell-based. The essentials:
(§1)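 A549/ATCC (human non-small-cell lung) or BEL-7402 (human hepatocellular) cells plated 24 h before treatment, then continuously exposed to a range of concentrations for 72 h. Cells fixed and stained with sulforhodamine B, bound dye solubilized in 10 mM Tris, absorbance read at 565 nm. IC50 derived.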

For experiment [3], the system named is A549. Kind of experiment: Cytotoxicity against human A549 cells upto 10 uM after 72 hrs by SRB assay. Type of experiment: functional, cell-based. The essentials: as §1
Experiment [4] has as its system Bel-7402. Description: Cytotoxicity against human Bel7402 cells after 72 hrs by SRB assay. The settings on record: Bel-7402, 72 h. In kind it is functional, cell-based. The essentials: as §1
Experiment [5] deals with A549. Description: Cytotoxicity against human A549 cells after 72 hrs by SRB assay. Type of experiment: functional, cell-based. To be noted: A549, 72 h. A digest of the protocol: as §1

Active and inactive are the calls of the source. No cut-off for these calls is given here.

Sequence of Signal transducer and activator of transcription 3 (Homo sapiens) (P40763 whole entry): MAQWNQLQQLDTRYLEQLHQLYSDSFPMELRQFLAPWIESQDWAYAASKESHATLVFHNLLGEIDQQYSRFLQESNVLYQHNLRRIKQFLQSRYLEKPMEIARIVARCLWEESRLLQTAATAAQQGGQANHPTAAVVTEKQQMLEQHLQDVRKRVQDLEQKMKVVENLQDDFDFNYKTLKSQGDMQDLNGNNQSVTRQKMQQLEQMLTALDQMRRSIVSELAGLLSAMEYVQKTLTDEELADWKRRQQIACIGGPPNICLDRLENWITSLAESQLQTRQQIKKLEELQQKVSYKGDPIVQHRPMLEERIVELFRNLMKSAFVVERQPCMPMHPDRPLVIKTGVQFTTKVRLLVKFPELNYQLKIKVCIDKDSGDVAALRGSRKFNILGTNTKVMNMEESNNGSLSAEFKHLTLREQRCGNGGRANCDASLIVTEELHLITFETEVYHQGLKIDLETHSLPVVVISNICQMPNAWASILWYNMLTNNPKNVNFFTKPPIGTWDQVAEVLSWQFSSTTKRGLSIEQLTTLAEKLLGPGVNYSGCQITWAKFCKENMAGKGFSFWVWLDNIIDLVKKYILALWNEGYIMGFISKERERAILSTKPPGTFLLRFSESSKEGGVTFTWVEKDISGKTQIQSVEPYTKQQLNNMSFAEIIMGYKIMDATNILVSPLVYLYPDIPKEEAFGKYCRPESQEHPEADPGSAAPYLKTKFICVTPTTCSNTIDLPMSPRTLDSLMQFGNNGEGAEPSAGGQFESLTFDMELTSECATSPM

Turning to `CC(C)=CCC[C@@H](C)[C@H]1CC[C@@]2(C)[C@@H]3CC=C4[C@H](CCCC4(C)C)[C@H]3C(=O)C[C@]12C`, the inhibition result in experiment [1] is “inactive”. The result in the experiment with Bel-7402 [2] and in the experiment on A549 [3] was inactive.
On to `CC(=O)OC(C)(C)/C=C/C(=O)[C@](C)(O)[C@H]1[C@H](O)C[C@@]2(C)[C@@H]3CC=C4[C@@H](C[C@H](O[C@@H]5O[C@H](CO)[C@@H](O)[C@H](O)[C@H]5O)C(=O)C4(C)C)[C@]3(CO)C(=O)C[C@]12C`, for which the inhibition entry in experiment [1] was “inactive”. Also, the result with Bel-7402 [2] and in the experiment with A549 [3] was inactive.
As for `CC1(C)C(=O)[C@@H](O)C[C@@H]2C1=CC[C@@H]1[C@@]2(C)C(=O)C[C@]2(C)[C@@H]([C@@](C)(O)C(=O)CC(O)C(C)(C)O)[C@H](O)C[C@@]12C` (some centres not stated), the inhibition entry in experiment [1] is “inactive”. Moreover, the outcome in the experiment with Bel-7402 [2] and with A549 [3] was inactive.
With `CC(C)(O)CCC(=O)[C@](C)(O)[C@H]1[C@H](O)C[C@@]2(C)[C@@H]3CC=C4[C@@H](C[C@H](O)C(=O)C4(C)C)[C@]3(C)C(=O)C[C@]12C`, the inhibition entry in experiment [1] was “inactive”. Also, the outcome with Bel-7402 [2] and with A549 [3] was inactive.
As to `CC(C)(O)/C=C/C(=O)[C@](C)(O)[C@H]1[C@H](O)C[C@@]2(C)[C@@H]3CC=C4[C@@H](C[C@H](O)C(=O)C4(C)C)[C@]3(CO)C(=O)C[C@]12C`, the inhibition result in experiment [1] was “inactive”. For the same molecule, the outcome in the experiment on Bel-7402 [2] and with A549 [3] was inactive.
For the molecule `C/C(=C\C(O)C[C@](C)(O)[C@H]1[C@H](O)C[C@@]2(C)[C@@H]3CC=C4[C@@H](C[C@H](O)C(=O)C4(C)C)[C@]3(C)C(=O)C[C@]12C)CO` (some centres not stated), the inhibition entry in experiment [1] is “inactive”. Also, the result in the experiment on Bel-7402 [2] and in the experiment with A549 [3] was inactive.
As for `CC(=O)[C@H]1[C@H](O)C[C@@]2(C)[C@@H]3CC=C4[C@@H](C[C@H](O[C@@H]5O[C@H](CO)[C@@H](O)[C@H](O)[C@H]5O)C(=O)C4(C)C)[C@]3(C)C(=O)C[C@]12C`, the inhibition result in experiment [1] is “inactive”. Besides, the result in the experiment on Bel-7402 [2] and in the experiment on A549 [3] was inactive.
As for `CC(=O)OC(C)(C)/C=C/C(=O)[C@](C)(O)[C@H]1[C@H](O)C[C@@]2(C)[C@@H]3CC=C4[C@@H](C[C@H](O[C@@H]5O[C@H](CO)[C@@H](O)[C@H](O)[C@H]5O)C(=O)C4(C)C)[C@]3(C)C(=O)C[C@]12C`, the inhibition result in experiment [1] was “inactive”. Further, the outcome in the experiment with Bel-7402 [2] and in the experiment on A549 [3] was inactive.
On to `CC(=O)OC(C)(C)CCC(=O)[C@](C)(O)[C@H]1[C@H](O)C[C@@]2(C)[C@@H]3CC=C4[C@@H](CC(=O)[C@H](O)C4(C)C)[C@]3(C)C(=O)C[C@]12C`, for which, in experiment [1], the inhibition result is “inactive”. Further, the outcome in the experiment with Bel-7402 [2] and in the experiment on A549 [3] was inactive.
In the case of `C/C(=C\[C@@H]1C[C@](C)(O)[C@H]2[C@@H](C[C@@]3(C)[C@@H]4[C@@H](O)C=C5[C@@H](C[C@H](O)[C@H](O)C5(C)C)[C@]4(C)C(=O)C[C@]23C)O1)CO`, the inhibition result in experiment [1] is “inactive”. The outcome with Bel-7402 [2] and in the experiment with A549 [3] was inactive.
Regarding `C/C(=C\[C@@H]1C[C@](C)(O)[C@H]2[C@@H](C[C@@]3(C)[C@@H]4[C@@H](O)C=C5[C@@H](C[C@H](O[C@@H]6O[C@H](CO)[C@@H](O)[C@H](O)[C@H]6O)[C@H](O)C5(C)C)[C@]4(C)C(=O)C[C@]23C)O1)CO`, in experiment [1], the inhibition result was “inactive”. Also, the result in the experiment with Bel-7402 [2] and in the experiment on A549 [3] was inactive.
As for `CC(=O)[C@H]1[C@H](O)C[C@@]2(C)[C@@H]3CC=C4[C@@H](C[C@H](O)C(=O)C4(C)C)[C@]3(C)C(=O)C[C@]12C`, in experiment [1], the inhibition result was “inactive”. Further, the result with Bel-7402 [2] and with A549 [3] was inactive.
`CC(=O)OC(C)(C)CCC(=O)[C@](C)(O)[C@H]1[C@H](O)C[C@@]2(C)[C@@H]3[C@@H](O)C=C4[C@@H](C[C@H](O)C(=O)C4(C)C)[C@]3(C)C(=O)C[C@]12C`: the inhibition entry in experiment [1] was “inactive”. In addition, the outcome in the experiment with Bel-7402 [2] and with A549 [3] was inactive.
As to `CC(=O)OC(C)(C)/C=C/C(=O)[C@](C)(O)[C@H]1[C@H](O)C[C@@]2(C)[C@@H]3CC=C4[C@@H](C[C@H](O)C(=O)C4(C)C)[C@]3(CO)C(=O)C[C@]12C` [CUCURBITACIN A], the IC50 in the experiment with Bel-7402 [4] came to 300 nM; in the experiment with A549 [5], 400 nM. For the same molecule, the inhibition result in experiment [1] was “inactive”.
For the molecule `CC(C)(O)CCC(=O)[C@](C)(O)[C@H]1[C@H](O)C[C@@]2(C)[C@@H]3CC=C4[C@@H](CC(=O)[C@H](O)C4(C)C)[C@]3(C)C(=O)C[C@]12C`, the inhibition entry in experiment [1] was “inactive”. The outcome in the experiment on Bel-7402 [2] and with A549 [3] was inactive.
For the molecule `CC(=O)OC(C)(C)CCC(=O)[C@](C)(O)[C@H]1[C@H](O)C[C@@]2(C)[C@@H]3CC=C4[C@@H](C[C@H](O)C(=O)C4(C)C)[C@]3(C)C(=O)C[C@]12C`, the inhibition result in experiment [1] is “inactive”. Besides, the result in the experiment with Bel-7402 [2] and in the experiment on A549 [3] was inactive.
Consider `CC1(C)C(=O)[C@@H](O)C[C@@H]2C1=CC[C@@H]1[C@@]2(C)C(=O)C[C@]2(C)[C@@H]([C@@](C)(O)C(=O)C[C@H](O)C(C)(C)O)[C@H](O)C[C@@]12C`, for which the inhibition result in experiment [1] was “inactive”. Also, the outcome with Bel-7402 [2] and with A549 [3] was inactive.
For `CC(=O)OC(C)(C)/C=C/C(=O)[C@](C)(O)[C@H]1[C@H](O)C[C@@]2(C)[C@@H]3CC=C4[C@H](C[C@H](O)C(=O)C4(C)C)[C@]3(C)C(=O)C[C@]12C` [CUCURBITACIN B], the IC50 in the experiment with Bel-7402 [4] came out at 8 nM; in the experiment on A549 [5], 10 nM.
As for `CC(C)(O)/C=C/C(=O)[C@](C)(O)[C@H]1[C@H](O)C[C@@]2(C)[C@@H]3CC=C4[C@@H](C[C@H](O[C@@H]5O[C@H](CO)[C@@H](O)[C@H](O)[C@H]5O)C(=O)C4(C)C)[C@]3(C)C(=O)C[C@]12C`, the inhibition result in experiment [1] was “inactive”. Further, the outcome in the experiment with Bel-7402 [2] and in the experiment with A549 [3] was inactive.
On to `CC(C)(O)CCC(=O)[C@](C)(O)[C@H]1[C@H](O)C[C@@]2(C)[C@@H]3CC=C4[C@@H](C[C@H](O)C(=O)C4(C)C)[C@]3(CO)C(=O)C[C@]12C`, for which the inhibition entry in experiment [1] is “inactive”. The outcome with Bel-7402 [2] and in the experiment with A549 [3] was inactive.
Take `CC(=O)OC(C)(C)/C=C/C(=O)[C@](C)(O)[C@H]1[C@H](O)C[C@@]2(C)[C@@H]3[C@@H](O)C=C4[C@@H](C[C@H](O)C(=O)C4(C)C)[C@]3(C)C(=O)C[C@]12C` [7BETA-HYDROXYCUCURBITACIN B]: the IC50 amounted to 7590 nM with Bel-7402 [4] and 3210 nM in the experiment on A549 [5]. For the same molecule, the inhibition result in experiment [1] was “inactive”.
